Test results published in publication PMC6072216 (MedChemComm, 2017).

Assays:
VERO cells = experiment: Cytotoxicity against GFP-expressing VERO cells; type: cell-based, African Green Monkey; conditions: 50 μg mL^–1 (158 μM for 2c, 139 μM for 3), 4 days
[1] = tested on: MDA-MB-231 breast cancer cells; experiment: MTS cell proliferation/viability assay, MDA-MB-231; type: cell-based, Human; conditions: for antiproliferative activity (in words): MDA-MB-231, 50 μM, 48 hours, MTS
Outline: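 MDA-MB-231 cells cultured in DMEM with 10% FBS and 1% penicillin/streptomycin at 37 °C, 5% CO2; seeded at 7 × 10^3 per well. Serum removed after 24 h, then test compound at 1–50 μM in DMSO (max 0.1%) for 48 h, with a solvent-only control. MTS reagent 4 h at 37 °C, OD 550 nm. Blank-subtracted values normalised to DMSO (100%); triplicates; IC50 by nonlinear regression.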

[2] = tested on: MCF-7 breast cancer cells; experiment: MTS cell proliferation assay, MCF-7; type: cell-based, human; conditions: MCF-7, highest concentration tested 50 μM, 48 h
Outline: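 MCF-7 cells seeded at 7 × 10^3 per well; serum withdrawn after 24 h, then exposed 48 h to test compound at 10–50 μM in DMSO (max 0.1%), with a solvent-only control. MTS reagent added; absorbance read at 550 nm after 4 h at 37 °C. Blank-subtracted values normalised to DMSO control (100%); triplicates.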

MDA-MB-231 cells = experiment: Annexin V-FITC/PI apoptosis assay by flow cytometry; type: cell-based, Human; conditions: 48 hours
Outline: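 MDA-MB-231 cells seeded at 1 × 10^5 per well in 6-well plates; 24 h after serum removal, exposed to test compound (20–40 μM) for 48 h against a 0.1% DMSO control. Trypsinised, washed in cold PBS, stained with Annexin V-FITC and PI (50 μg mL–1) in binding buffer for 20 min in the dark at 0 °C. Flow cytometry gated viable, early-apoptotic, late-apoptotic and necrotic fractions. 3 independent experiments; one-way ANOVA with Fisher's PLSD.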

[3] = tested on: leukaemia, colon, renal and melanoma cancer cell lines; experiment: NCI anti-cancer screen, summary over cell line groups; type: cell-based; conditions: read-out: IC50 values

Structure (SMILES) | reduction of VERO cell viability (VERO cells) | antiproliferative activity (in words) [1] | other results
C[C@]1(NC(=O)CCl)C2CC[C@@]3(C)N=C(CCl)C1CC3C2 (stereo partly drawn) [Compound 2c, Exo-11-chloroacetamido-4,endo-11-dimethyl-2-chloromethyl-3-azatricyclo[5.3.1.0^4,9]undec-2-ene] | 84 % of control |  | MDA-MB-231 cell viability ([1]; at 20 μM): 90 % of control; antiproliferative activity (in words) [2]: no antiproliferative activities; increase of population of cells in early apoptosis (MDA-MB-231 cells; 20 μM): 21%; increase of population of cells in early apoptosis (MDA-MB-231 cells; 40 μM): 31%
COC(=O)/C=C1\C(=O)C=C2C3CC4CC(CCC4(C)N21)C3(C)NC(C)=O (stereo not shown) [Compound 3] | 77 % of control |  | IC50 [3]: < 10 µM
CC(=O)N[C@@]1(C)C2CC[C@@]3(C)N=C(CCl)C1CC3C2 (stereo partly drawn) [Compound 8, Exo-11-acetamido-4,endo-11-dimethyl-2-chloromethyl-3-azatricyclo[5.3.1.0^4,9]undec-2-ene] |  | lack of activity | 
CC(=O)N[C@@]1(C)C2CC[C@@]3(C)N[C@@H](CCl)C1CC3C2 (stereo partly drawn) [Compound 9, Exo-11-acetamido-4,endo-11-dimethyl-2-chloromethyl-3-azatricyclo[5.3.1.0^4,9]undecane] |  | lack of activity | 
COC(=O)C[C@H]1C(=O)C=C2C3CC4CC(CC[C@@]4(C)N21)[C@]3(C)NC(C)=O (stereo partly drawn) [Compound 10, Methyl(E)-[exo-11-acetylamino-9α,endo-11-dimethyl-2-oxo-1,2,4,5,5α,6,7,8,9,9α-decahydro-4,7-methanopyrrolo[1,2-a]-quinolin-1-ylidane]ethanoate] |  | lack of activity | 
